Data: paper PMC11303814 (Nature Communications, 2024)
Numbering of substitutions follows the chain as printed.

Key:
Format in all cases: cell-based
[1] = target: T1, rP2X7-R125A (Rattus norvegicus, UniProt Q64663, R125A); test: TEVC dose response; details: read-out: EC50 (apparent affinity), mean ± SD, triplicate
T1 sequence (Q64663 1-595 R125A): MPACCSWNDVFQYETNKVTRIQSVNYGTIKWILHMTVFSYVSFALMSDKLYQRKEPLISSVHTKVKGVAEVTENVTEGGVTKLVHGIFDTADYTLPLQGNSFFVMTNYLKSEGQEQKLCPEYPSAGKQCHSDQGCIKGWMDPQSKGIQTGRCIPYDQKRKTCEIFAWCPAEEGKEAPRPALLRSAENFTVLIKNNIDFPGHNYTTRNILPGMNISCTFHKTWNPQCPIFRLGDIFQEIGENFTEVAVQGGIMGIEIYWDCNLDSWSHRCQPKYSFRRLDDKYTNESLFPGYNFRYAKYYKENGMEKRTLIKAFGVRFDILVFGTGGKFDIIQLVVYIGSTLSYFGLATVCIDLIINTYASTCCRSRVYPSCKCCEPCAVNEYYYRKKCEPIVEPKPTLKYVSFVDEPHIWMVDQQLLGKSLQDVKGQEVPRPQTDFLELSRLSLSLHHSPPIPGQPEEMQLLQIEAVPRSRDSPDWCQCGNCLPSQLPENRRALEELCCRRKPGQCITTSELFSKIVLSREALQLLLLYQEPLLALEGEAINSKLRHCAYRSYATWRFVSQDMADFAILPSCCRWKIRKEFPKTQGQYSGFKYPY
Outline: (§1)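 TEVC was run on Xenopus oocytes ~20 h after injection of wild-type or mutant rP2X7 mRNA, in pH 7.4 HEPES buffer with 0.1 mM flufenamic acid. Receptors were facilitated at 100 µM before recording. Dilution series: ATP 1.5 mM–2 µM (7 points), BzATP 300–0.14 µM (8 points). Responses were normalized to the largest concentration, fitted by nonlinear regression for EC50, and averaged across triplicates (mean ± SD).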

[2] = target: T2, rP2X7-I214A (Rattus norvegicus, UniProt Q64663, I214A); test: TEVC dose response; details: read-out: EC50 (apparent affinity), mean ± SD, triplicate
T2 sequence (Q64663 1-595 I214A): T1 sequence (Q64663 1-595 R125A) with A125R, I214A
Outline: as §1

[3] = target: T3, rP2X7-I214G (Rattus norvegicus, UniProt Q64663, I214G); test: TEVC dose response; details: read-out: EC50 (apparent affinity), mean ± SD, triplicate
T3 sequence (Q64663 1-595 I214G): T1 sequence (Q64663 1-595 R125A) with A125R, I214G
Outline: as §1

[4] = target: T4, rP2X7-R125A/Q143A (Rattus norvegicus, UniProt Q64663, Q143A/R125A); test: TEVC deactivation time; details: after 100 μM ATP or 10 μM BzATP
T4 sequence (Q64663 1-595 R125A/Q143A): T1 sequence (Q64663 1-595 R125A) with Q143A
Outline: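 Xenopus oocytes injected with 50 nL of 10 ng/µL mutant rP2X7 mRNA, expressed ~20 h, clamped in pH 7.4 HEPES buffer with 0.1 mM flufenamic acid and EDTA. Currents were evoked by 100 µM ATP or 10 µM BzATP. τ is the time for current to return to 63% of baseline after agonist removal, from a one- or two-phase decay fit. Done in triplicate over first to third applications per oocyte; mean ± SD.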

Row | EC50 [1] [µM] | EC50 [2] [µM] | EC50 [3] [µM] | deactivation lifetime τ [4] [s] | Compound
1 | 5 ± 1 | 2.5 ± 0.8 | 8 ± 1 | 2.5 ± 1.1 | BzATP
2 | 41 ± 14 | 68 ± 11 | 171 ± 14 | 1.8 ± 0.1 | Nc1ncnc2c1ncn2[C@@H]1O[C@H](COP(=O)(O)OP(=O)(O)OP(=O)(O)O)[C@@H](O)[C@H]1O [ATP]
